# Test results as given in ChEMBL document CHEMBL3792374, “Discovery of a ring-opened derivative of 3-n-butylphthalide bearing NO/H2S-donating moieties as a potential anti-ischemic stroke agent” (Eur J Med Chem, 2016).
# Active and inactive are the calls of the source. The calls are words filed in the database; no cut-off is given here.
# How the values were obtained:
# [1] = tested on: Rattus norvegicus; assay: Neuroprotective activity in Sprague-Dawley rat model of transient middle cerebral artery occlusion stroke model assessed as reduction in neurological deficit at 380 mg/kg […] measured 24 hrs after middle cerebral artery occlusion by Longa's method; format: functional, organism-based
# [2] = Induction of nitric oxide release in potassium phosphate buffer at pH 7.4 at 0.1 mM after 45 mins by Griess assay; format: physicochemical; settings: pH 7.4, 0.75 h, 100 µM
# In short: (§1)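 Compound (0.1 mM) in PBS pH 7.4 containing 2% DMSO and 5.0 mM L-cysteine was held at 37 °C for 15–300 min. Samples were taken every 15 min up to 120 min, then every 30 min. Each sample was reacted with Griess reagent for 10 min at 37 °C and absorbance read at 540 nm. Nitrite was quantified from a nitrite standard curve. Means reported; intra-group variation <10%.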
# [3] = tested on: Rattus norvegicus; assay: Antioxidant activity in Sprague-Dawley rat brain tissue model of transient middle cerebral artery occlusion stroke model assessed as increase in superoxide dismutase levels per mg of protein at 380 mg/kg […] measured 24 hrs after reperfusion by nitroblue tetrazolium assay relative to control; format: functional
# [4] = tested on: Rattus norvegicus; assay: (§2) Antioxidant activity in Sprague-Dawley rat brain tissue model of transient middle cerebral artery occlusion stroke model assessed as glutathione levels per mg of protein at 380 mg/kg administered via oral gavage for 7 days after ischemia onset measured 24 hrs after reperfusion by DTNB assay (reference value: 23.47 nmol); format: functional; settings: in the assay text read “before ischemia onset” for “after ischemia onset”
# In short: (§3)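 Male SD rats (280–320 g; n = 12 per group) were gavaged daily for 7 days, with 0.5% CMC-Na as vehicle. Two hours after the last dose they were anesthetized with chloral hydrate (300 mg/kg ip) and underwent 2 h MCAO followed by reperfusion. Brains were taken 24 h after reperfusion, rinsed in cold saline and stored at −70 °C. Protein was quantified, then GSH, SOD, GSH-Px and MDA were measured by kits. Mean ± SD, n = 6, ANOVA/Tukey.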
# [5] = tested on: Rattus norvegicus; assay: as §2, with “malondialdehyde” for “glutathione”, “reperfusion” for “reperfusion by DTNB assay”, “1.46” for “23.47”; format: functional; settings: in the assay text read “before ischemia onset” for “after ischemia onset”; in short: as §3
# [6] = Induction of nitric oxide release in potassium phosphate buffer at pH 7.4 at 0.1 mM after 30 mins by Griess assay; format: physicochemical; settings: pH 7.4, 0.5 h, 100 µM; in short: as §1
# [7] = tested on: Liver; assay: Induction of hydrogen sulfide release in rat liver homogenate at 100 uM after 90 mins by microplate reader method (reference value: 1.03 to 1.21%); format: functional, tissue-based
# In short: (§4)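 Compound was incubated at 37 °C for 0–90 min with fresh rat liver homogenate. The reaction was stopped with 1% zinc acetate and 10% trichloroacetic acid. N,N-dimethyl-p-phenylenediamine sulfate in 7.2 M HCl and FeCl3 in 1.2 M HCl were added, and absorbance was read at 670 nm after 10 min. Values were calculated against an NaHS standard curve as cumulative % conversion to H2S, n = 6.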
# [8] = Antiplatelet activity in rabbit platelet-rich plasma assessed as inhibition of ADP-induced platelet aggregation at 0.1 mM preincubated for 5 mins followed by addition of ADP measured within 5 mins by Borns turbidimetric method in presence of nitric oxide scavenger carboxy-PTIO; format: functional; settings: Oryctolagus cuniculus
# In short: (§5)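 Rabbit carotid blood was citrated (3.8%, 9:1). PRP was obtained at 500 g for 10 min and PPP at 3000 g for 10 min. PRP was preincubated in duplicate for 5 min at 37 °C with 0.1 mM compound, plus carboxy-PTIO or BSS where indicated. ADP was then added and maximal light transmission recorded within 5 min, within 3 h of blood collection. Inhibition % was calculated versus control. Mean ± SD of three independent experiments.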
# [9] = Antiplatelet activity in rabbit platelet-rich plasma assessed as inhibition of ADP-induced platelet aggregation at 0.1 mM preincubated for 5 mins followed by addition of ADP measured within 5 mins by Borns turbidimetric method in presence of H2S scavenger BSS; format: functional; settings: Oryctolagus cuniculus; in short: as §5
# [10] = tested on: Rattus norvegicus; assay: Antioxidant activity in Sprague-Dawley rat brain tissue model of transient middle cerebral artery occlusion stroke model assessed as increase in glutathione levels per mg of protein at 80 mg/kg […] measured 24 hrs after reperfusion by DTNB assay (reference value: 23.47 nmol); format: functional
# [11] = tested on: Liver; assay: Induction of hydrogen sulfide release in rat liver homogenate at 100 uM after 15 mins by microplate reader method (reference value: 1.03 to 1.21%); format: functional, tissue-based; in short: as §4
# [12] = tested on: Rattus norvegicus; assay: as §2, with “malondialdehyde” for “glutathione”, “80” for “380”, “reperfusion” for “reperfusion by DTNB assay”, “1.46” for “23.47”; format: functional; settings: in the assay text read “before ischemia onset” for “after ischemia onset”; in short: as §3
# [13] = Induction of nitric oxide release in potassium phosphate buffer at pH 7.4 at 0.1 mM after 90 mins by Griess assay; format: physicochemical; settings: pH 7.4, 1.5 h, 100 µM; in short: as §1
# [14] = Antiplatelet activity in rabbit platelet-rich plasma assessed as inhibition of ADP-induced platelet aggregation at 0.1 mM preincubated for 5 mins followed by addition of ADP measured within 5 mins by Borns turbidimetric method; format: functional; settings: Oryctolagus cuniculus; in short: as §5
# [15] = Antiplatelet activity in rabbit platelet-rich plasma assessed as inhibition of ADP-induced platelet aggregation preincubated for 5 mins followed by addition of ADP measured within 5 mins by Borns turbidimetric method; format: functional; settings: Oryctolagus cuniculus
# In short: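 Platelet-rich plasma from citrated rabbit carotid blood was preincubated in duplicate at 37 °C for 5 min with compound at 0.1, 0.2, 0.4, 0.8 or 1.6 mM. ADP-induced aggregation was then recorded turbidimetrically, as maximal light transmission within 5 min. Inhibition was calculated versus vehicle control, and IC50 values were derived. Mean ± SD, n = 6, ANOVA/Tukey.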
# [16] = tested on: Rattus norvegicus; assay: Antioxidant activity in Sprague-Dawley rat brain tissue model of transient middle cerebral artery occlusion stroke model assessed as increase in glutathione peroxidase levels per mg of protein at 80 mg/kg […] measured 24 hrs after reperfusion by DTNB assay relative to control; format: functional
# [17] = Induction of nitric oxide release in potassium phosphate buffer at pH 7.4 at 0.1 mM after 120 mins by Griess assay; format: physicochemical; settings: pH 7.4, 2 h, 100 µM; in short: as §1
# [18] = Induction of nitric oxide release in potassium phosphate buffer at pH 7.4 at 0.1 mM after 105 mins by Griess assay; format: physicochemical; settings: pH 7.4, 1.75 h, 100 µM; in short: as §1
# [19] = tested on: Rattus norvegicus; assay: Neuroprotective activity in Sprague-Dawley rat model of transient middle cerebral artery occlusion stroke model assessed as reduction in infarct size at 380 mg/kg administered via oral gavage for 7 days […] measured 24 hrs after middle cerebral artery occlusion by TTC assay; format: functional, organism-based
# In short: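 Male SD rats (280–320 g), n=12/group, dosed by gavage in 0.5% CMC-Na daily for seven days; 2 h after last dose, anesthetized (chloral hydrate 300 mg/kg ip) and subjected to 2 h intraluminal MCAO then reperfusion. At 24 h post-reperfusion, brains (n=6) cut coronally at 2 mm, stained 2% TTC 30 min 37 °C, formalin-fixed; infarct area expressed as percent of whole brain; mean SD, ANOVA/Tukey.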
# [20] = Induction of nitric oxide release in potassium phosphate buffer at pH 7.4 at 0.1 mM after 240 mins by Griess assay; format: physicochemical; settings: pH 7.4, 4 h, 100 µM; in short: as §1
# [21] = tested on: Liver; assay: Induction of hydrogen sulfide release in rat liver homogenate at 100 uM after 60 mins by microplate reader method (reference value: 1.03 to 1.21%); format: functional, tissue-based; in short: as §4
# [22] = Induction of nitric oxide release in potassium phosphate buffer at pH 7.4 at 0.1 mM after 300 mins by Griess assay; format: physicochemical; settings: pH 7.4, 5 h, 100 µM; in short: as §1
smiles,measurement,setting,value
CCCCC(OC(=O)CN1CCN(CCCCCOc2ccc(-c3cc(=S)ss3)cc2)CC1)c1ccccc1C(=O)Oc1ccc(/C=C/C(=O)OCCO[N+](=O)[O-])cc1OC (racemic),Activity,[1],Active
same,Activity,[2],6.89 µM
same,Activity,[3],32.02%
same,Activity,[4],28.05 nmol
same,Activity,[5],0.86 nmol
same,Activity,[6],5.48 µM
same,Activity,[7],4.4%
same,inhibition at 100 µM,[8],29.1%
same,inhibition at 100 µM,[9],20.9%
same,Activity,[10],25.22 nmol
same,Activity,[11],2.83%
same,Activity,[12],1.07 nmol
same,Activity,[13],9.14 µM
same,inhibition at 100 µM,[14],41%
same,IC50,[15],140 µM
same,Activity,[16],29.57%
same,Activity,[17],10.09 µM
same,Activity,[18],9.63 µM
same,Activity,[19],Active
same,Activity,[20],10.35 µM
same,Activity,[21],4.25%
same,Activity,[22],10.57 µM
